Screens from PubChem BioAssay.
A1 inh: inhibitors of the anti-apoptotic protein A1, read as caspase activation; MEF A1-2A-BIM cells, Caspase-Glo 3/7 luminescence, 3 h; percent of clofoctol response, vehicle zero; caspase activation, % (test concentration not listed); 0.066% of 330,000 active;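 active = over half of replicate activation scores above 10%, or exactly half above 10 with the replicate mean above 10; inconclusive = replicate mean below 10 yet half the replicates above 10; inactive = over half of replicates below 10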
NTR1 agonist: agonists of human neurotensin receptor NTR1 | P30989 | NTR1-U2OS beta-arrestin-GFP spot imaging, agonist mode | activation, % at 20 µM | 0.17% of 330,000 active;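 active = activation at or above 40% of the spot to cytoplasm intensity ratio, with at least 20 cells analyzed; inconclusive = wells under 20 cells, flagged as cytotoxic or low count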;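 also: 0% = DMSO without peptide and 100% = 100 nM NTR1 peptide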
Target sequence (P30989 whole entry, looked up): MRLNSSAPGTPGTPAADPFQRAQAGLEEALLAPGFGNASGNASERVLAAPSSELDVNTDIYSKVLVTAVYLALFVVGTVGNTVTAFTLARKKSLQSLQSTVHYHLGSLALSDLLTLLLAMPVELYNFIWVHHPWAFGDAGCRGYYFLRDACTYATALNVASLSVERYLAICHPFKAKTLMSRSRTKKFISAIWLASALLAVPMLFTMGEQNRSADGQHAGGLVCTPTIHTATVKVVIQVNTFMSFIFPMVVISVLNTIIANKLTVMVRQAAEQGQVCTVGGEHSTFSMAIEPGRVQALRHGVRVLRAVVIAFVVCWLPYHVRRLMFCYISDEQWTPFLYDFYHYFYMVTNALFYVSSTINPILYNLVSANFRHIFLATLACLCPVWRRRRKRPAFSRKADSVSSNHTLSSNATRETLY
Granule exo inh: lytic granule exocytosis inhibition. TALL-104 LAMP-1 surface exposure, flow cytometry; cells stimulated with thapsigargin and PMA. inhibition, % at 10 µM. 0.66% of 360,000 active;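 active = inhibition above about 55%, limit read from the data; inconclusive = no clear call, values can overlap the other calls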
MC4R antagonist: blocks human MC4R cAMP signaling; P32245; MC4R-expressing cells, MTII-stimulated cAMP, LANCE TR-FRET; inhibition, % at 6.5 µM; 0.48% of 360,000 active;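 active = inhibition above its plate's cutoff, the mean of tested wells on that plate plus 3 SD, cut at about 29% in these data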;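 also: 0% = Melanotan II alone and 100% = Melanotan II plus saturating MCL0020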
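System – human MC4R-expressing U2OS cells · Also added – Melanotan II · Dosing – one concentration, 6.5 µM nominal · Timing – 30-min compound, 1-h challenge, 1-h detection, room temperature · Measured by – Eu-cAMP/anti-cAMP TR-FRET, emission 671 nm · Replicates – singlicate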
sPLA2-III inh: Inhibits HGIII-sPLA2 liposome hydrolysis, primary screen; QFRET BODIPY PC-A2 liposome hydrolysis, fluorescence; Q9NZ20; AID 743126; inhibition, % at 12.2 µM; 0.56% of 370,000 active;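 active = inhibition above mean plus 3 SD of compounds lying within the high and low control bounds, cut at about 19% in these data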;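 also: 0% = median of test compound wells and 100% = no enzyme DMSO wells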
MC4R barr agon: activates human MC4R beta-arrestin recruitment | P32245 | AID 540308 | activation, % at 8.9 µM | 0.98% of 360,000 active | U2OS MC4R beta-arrestin complementation, luminescence; percent of melanotan II response, DMSO zero;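 active = activation above a per-plate cutoff, the mean activation of sample wells on that plate plus 3 SD, cut at about 8% in these data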
* = called active by the depositor; ? = inconclusive; · = no result shown. Most compounds without a hit are left out; they make up all but 2.5% or so of the library.

SMILES	A1 inh	NTR1 agonist	Granule exo inh	MC4R antagonist	sPLA2-III inh	MC4R barr agon
O=C(CSc1ccc(-c2ccc(-n3cccn3)cc2)nn1)Nc1ccccc1F	-0.4	10.3	2.0	1.6	-9.6	10.7*
CCc1cc2c(nc1CC)CCCN2C	·	·	·	·	5.5	·
CCCCCCCCN1C(=O)[C@@H](CC(=O)NCc2cccc(C(F)(F)F)c2)C[C@@]2(C(=O)OC)C1=C[C@H](C(C)(C)C)O[C@@H]2C	·	·	·	·	8.7	·
COC(=O)[C@]12C[C@H](CC(=O)NCCC(C)C)C(=O)N(Cc3ccco3)C1=C[C@H](C(C)(C)C)O[C@@H]2C	·	·	·	·	-14.9	·
CCOC(=O)CCc1c(C)c2ccc(OCc3ccc([N+](=O)[O-])cc3)cc2oc1=O	0.7	0.2	0.6	11.0	12.0	13.1*
CCOC(=O)c1c(NC(=O)COc2ccccc2C#N)sc2c1CC(C)(C)NC2(C)C	-0.8	-2.1	56.6*	2.3	-8.1	-0.9
CN(c1ccccc1)c1ccc(/C=C(/CCC(=O)O)c2nc3ccccc3s2)cc1[N+](=O)[O-]	·	·	-4.1	-7.2	19.9*	-1.8
COc1cccc(NC(=O)c2cc3c(=O)n4ccccc4nc3n(CC(C)C)c2=N)c1	-1.3	10.9	68.2*	9.8	8.5	1.0
Cc1ccc2ccc(C(Nc3ccccn3)c3ccccc3)c(O)c2n1 (stereo not given)	·	5.4	3.4	-7.6	16.0	-2.6
CCN(CC)CCn1c(SCC(=O)Nc2cccc(OC)c2)nc2c(sc3ccccc32)c1=O	1.0	4.2	69.4*	2.2	-9.0	2.0
c1ccc(-c2nc(NCc3ccco3)c3ccccc3n2)nc1	-1.1	3.6	-0.9	13.1	6.0	-3.0
Cc1ccc(Cl)cc1N(CC(=O)NCc1ccccc1)S(C)(=O)=O	0.2	1.5	-3.3	0.5	6.3	-1.7
COC(=O)[C@]12C[C@H](CC(=O)N3CCSCC3)C(=O)N(Cc3ccccc3)C1=C[C@H](COCc1ccccc1)O[C@@H]2C	·	·	·	·	-1.7	·
Cc1ccc(S(=O)(=O)NCC(=O)OCC(=O)N2N=C(c3ccc(Cl)cc3)CC2c2ccco2)cc1C (stereo not given)	0.2	-0.2	2.2	17.6	-10.8	9.2*
Cc1ccc2c(c1C)-c1c(ccc(C)c1C)C(=O)C2=O	·	·	105.9*	-30.1	8.8	3.8
CCn1c(SCC(=O)Nc2cc(C)on2)nc2sc3c(c2c1=O)CCCC3	-0.7	2.2	-3.2	0.1	3.1	17.1*
Cc1ccc(-c2nnc3n2N=C(c2ccc(-c4ccccc4)cc2)CS3)cc1	·	·	·	·	-10.5	·
O=[N+]([O-])c1cc(-c2nc(-c3ccncc3)no2)cc([N+](=O)[O-])c1	0.6	1.3	7.9	12.8	-7.5	-1.6
Cc1ccc(CSCCC(=O)NCCc2ccc(Cl)cc2)cc1	-0.6	-2.0	1.5	7.7	-0.3	8.6*
Cc1cccc(N(C(=O)c2snc(C(N)=O)c2N)C(C(=O)NCC2CCCO2)c2ccc(N(C)C)cc2)c1C (stereo not given)	-1.0	-2.5	66.0*	2.0	1.1	1.7
CCN(CC)c1ccc(-c2nnc(SCC(=O)Nc3ccccc3C#N)n2-c2ccccc2)cc1	-0.1	1.8	87.8*	6.7	-4.7	-0.8
CCCCCCCCOC(=O)CCc1c(C)[nH]c(=S)[nH]c1=O	0.3	1.7	7.2	1.2	-5.3	9.0*
COCC#Cc1cnc2c(c1)C(=O)N([C@@H](C)CO)C[C@H](C)[C@H](CN(C)C(=O)c1ccc3c(c1)OCO3)O2	·	·	·	·	0.9	·
Cc1ccc(OCC(=O)Oc2cccc(C)c2)cc1	1.1	0.8	0.6	-4.6	-1.1	1.2
CCOC(=O)CN1C(=O)S/C(=C/c2ccc(OCc3ccc(C(=O)O)cc3)cc2)C1=O	-1.0	1.6	3.7	4.7	3.9	1.7
CCN(CC)c1ccc2c(-c3ccc(S(=O)(=O)O)cc3S(=O)(=O)[O-])c3ccc(=[N+](CC)CC)cc-3oc2c1	-0.3	-3.4	8.0	50.3*	·	-3.8
c1ccc(-c2ccc(C3=Nn4c(nnc4-c4cc(-c5ccccc5)n[nH]4)SC3)cc2)cc1	0.8	10.4	3.5	0.4	-4.2	9.7*
CC1CCCN(CCCNS(=O)(=O)c2cc3c(cc2Br)CCN3C(=O)C2CC2)C1 (stereo not given)	·	·	·	·	0.8	·
O=C(NNC(=O)c1sccc1-n1cccc1)c1cccs1	1.7	-0.8	-1.2	4.8	-0.8	-3.0
COc1cc(O)c(C(CC(=O)N2CCCC(C)C2)c2ccccc2)c(OC)c1 (stereo not given)	·	·	·	·	-8.1	·
